According to publication PMC5826771 (Molecular pharmaceutics, 2017):
Where a SMILES comes first, the peptide text is derived from it. [ ]: non-standard residue; d: D form. Sar = CNCC(=O)O

Key:
[1] = target: T1, hPepT1 (Homo sapiens, UniProt P46059); type: cell-based; conditions: hPepT1-expressing oocytes; for induction of inward current (in words): pH 6.0, voltage clamp −50 mV
T1 sequence (P46059 1-708): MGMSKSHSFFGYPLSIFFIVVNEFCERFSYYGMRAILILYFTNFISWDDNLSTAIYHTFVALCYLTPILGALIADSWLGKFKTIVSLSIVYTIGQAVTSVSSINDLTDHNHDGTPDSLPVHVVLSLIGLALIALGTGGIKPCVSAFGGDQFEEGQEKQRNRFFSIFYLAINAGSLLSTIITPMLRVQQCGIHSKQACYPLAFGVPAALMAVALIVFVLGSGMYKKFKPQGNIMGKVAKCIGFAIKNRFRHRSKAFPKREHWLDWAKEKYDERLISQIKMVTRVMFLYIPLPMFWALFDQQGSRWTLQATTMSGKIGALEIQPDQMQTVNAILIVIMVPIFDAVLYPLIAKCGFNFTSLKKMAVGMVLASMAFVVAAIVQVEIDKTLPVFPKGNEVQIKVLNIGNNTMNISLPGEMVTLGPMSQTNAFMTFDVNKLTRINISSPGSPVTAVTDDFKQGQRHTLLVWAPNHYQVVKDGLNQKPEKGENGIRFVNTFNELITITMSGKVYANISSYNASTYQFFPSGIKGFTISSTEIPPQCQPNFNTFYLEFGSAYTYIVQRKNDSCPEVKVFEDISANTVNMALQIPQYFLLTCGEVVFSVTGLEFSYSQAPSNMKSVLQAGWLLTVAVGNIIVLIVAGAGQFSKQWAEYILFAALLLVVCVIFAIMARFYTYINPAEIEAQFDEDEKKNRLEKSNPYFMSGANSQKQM
Method in brief: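 Stage V–VI X. laevis oocytes were collagenase-treated, defolliculated, held at 18 °C in modified Barth's medium with gentamicin, and injected with 50 ng hPepT1 cRNA, with water-injected controls. TEVC clamped at −50 mV under pH 7.5 buffer, then NaCl buffer pH 6.0 ± test compound to steady state, then washout. Induced current = steady-state difference, expressed relative to 1 mM or 250 µM glycylsarcosine currents.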

[2] = target: T1, hPepT1; type: cell-based
[3] = target: T1, hPepT1; conditions: cited from earlier work

| induction of inward current (in words) [1] | IC50 [2] | induced inward current ([1]; 1 mM, buffer pH 6.0, clamped at −50 mV) | Compound | identified as hPepT1 inhibitor [3] |
| --- | --- | --- | --- | --- |
| induced significant inward currents | – | – | Nc1ccc(CC(=O)O)cc1 [4-amino PA, 4-amino phenyl acetic acid] | – |
| induced significant inward currents | 3.9 mM | – | COC(=O)[C@H](Cc1ccccc1)NC(=O)[C@@H](N)CC(=O)O [aspartame] (H-Asp-Phe-OMe) | inhibitor |
| – | – | 300–400 nA | CN(CC(=O)O)C(=O)CN [glycylsarcosine] (H-Gly-[Sar]-OH) | – |
